{"source": "ChEMBL document CHEMBL5244249", "about": "“Discovery of tofacitinib derivatives as orally active antitumor agents based on the scaffold hybridization strategy” (Eur J Med Chem, 2020)", "key": {"MGC-803 [1]": {"system": "MGC-803", "assay": "Antitumor activity against human MGC-803 cells xenografted in SCID mouse assessed as decrease in average tumor volume at 12.5 to 25 mg/kg, IG administered for 21 days", "assay_type": "functional, organism-based", "details": "dose 12.5-25 mg/kg, time 21.0 day", "how_it_was_run": "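MGC-803 cells implanted subcutaneously on the right side of SCID mice; dosed at 12.5 or 25 mg/kg in 0.5% CMC-Na (vehicle control) for 21 days. Body weight and tumor size recorded periodically; tumors excised and weighed at end. Means ± SD.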"}, "MGC-803 [2]": {"system": "MGC-803", "assay": "Cell cycle arrest in human MGC-803 cells assessed as G0/G1 phase cells at 10 uM incubated for 24 hrs by RNase/PI staining based flow cytometric analysis (reference value: 54.99%)", "assay_type": "functional"}, "MGC-803 [3]": {"system": "MGC-803", "assay": "Inhibition of colony formation in human MGC-803 cells at 3 uM incubated for 9 days by crystal violet staining based analysis relative to control", "assay_type": "functional", "details": "MGC-803, 216 h, time 9 day", "how_it_was_run": "(§1)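 Clonogenic assay: MGC-803 cells grown 9 days with 0, 1, 2 or 3 μM; colonies counted and inhibition rate calculated against untreated control; mean ± SD of three independent experiments.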"}, "[4]": {"assay": "Toxicity in SCID mouse xenografted with human MGC-803 cells assessed as effect on body weight at 12.5 to 25 mg/kg, IG administered for 21 days", "assay_type": "organism-based", "details": "in vivo, po, 504 h, dose 12.5-25 mg/kg, time 21 day", "how_it_was_run": "(§2)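 SCID mice bearing subcutaneous MGC-803 xenografts (right side) dosed with 12.5 or 25 mg/kg over 21 days, 0.5% CMC-Na vehicle as control; body weight and tumor size monitored periodically; major organs examined histopathologically at end; means ± SD.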"}, "MGC-803 [5]": {"system": "MGC-803", "assay": "Cell cycle arrest in human MGC-803 cells assessed as G0/G1 phase cells at 7.5 uM incubated for 24 hrs by RNase/PI staining based flow cytometric analysis (reference value: 54.99%)", "assay_type": "functional"}, "MGC-803 [6]": {"system": "MGC-803", "assay": "Induction of mitochondrial dysfunction in human MGC-803 cells assessed as downregulation of procaspase-7 expression at 5 to 10 uM incubated for 24 hrs by Western blot analysis", "assay_type": "functional, cell-based", "details": "dose 5-10 µM", "how_it_was_run": "(§3)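 Western blot of caspase 9, 3, 7, PARP and γH2A.X in MGC-803 lysates after 24 h exposure to 5, 7.5 or 10 μM; band quantitation; mean ± SD from three independent experiments.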"}, "MGC-803 [7]": {"system": "MGC-803", "assay": "Inhibition of colony formation in human MGC-803 cells at 2 uM incubated for 9 days by crystal violet staining based analysis relative to control", "assay_type": "functional", "details": "MGC-803, 216 h, time 9 day", "how_it_was_run": "as §1"}, "MGC-803 [8]": {"system": "MGC-803", "assay": "Antiproliferative activity against human MGC-803 cells assessed as decrease in cell viability at 10 uM preincubated with SB203580 for 4 hrs followed by compound addition and measured after 24 hrs by MTT assay", "assay_type": "functional, cell-based", "how_it_was_run": "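MGC-803 cells pre-incubated 4 h with SB203580 (4 μM) or SP600125 (20 μM), then exposed to 10 μM test compound for 24 h; viability by MTT, expressed as percent of control. Mean ± SD, three independent experiments.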"}, "MGC-803 [9]": {"system": "MGC-803", "assay": "Induction of mitochondrial dysfunction in human MGC-803 cells assessed as upregulation of cleaved PARP expression at 5 to 10 uM incubated for 24 hrs by Western blot analysis", "assay_type": "functional, cell-based", "details": "dose 5-10 µM", "how_it_was_run": "as §3"}, "MGC-803 [10]": {"system": "MGC-803", "assay": "Induction of apoptosis in human MGC-803 cells assessed as late apoptotic cells at 10 uM incubated for 48 hrs by Annexin V-FITC/PI staining based flow cytometric analysis (reference value: 0.5 %)", "assay_type": "functional"}, "MGC-803 [11]": {"system": "MGC-803", "assay": "Cell cycle arrest in human MGC-803 cells assessed as G2/M phase cells at 7.5 uM incubated for 24 hrs by RNase/PI staining based flow cytometric analysis (reference value: 15.11%)", "assay_type": "functional"}, "MGC-803 [12]": {"system": "MGC-803", "assay": "Inhibition of cell migration in human MGC-803 cells incubated for 24 hrs by wound healing assay", "assay_type": "functional, cell-based", "details": "dose 5-10 µM", "how_it_was_run": "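Wound-healing scratch assay in MGC-803 monolayers; 24 h exposure to 0, 5, 7.5 or 10 μM; migration quantified; three independent experiments, mean ± SD.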"}, "MGC-803 [13]": {"system": "MGC-803", "assay": "Induction of mitochondrial dysfunction in human MGC-803 cells assessed as increase in ratio of green to red fluorescence intensity at 10 uM incubated for 24 hrs by JC-1 staining based fluorescence microscopic analysis", "assay_type": "functional"}, "MGC-803 [14]": {"system": "MGC-803", "assay": "Induction of mitochondrial dysfunction in human MGC-803 cells assessed as upregulation of gammaH2AX expression at 5 to 10 uM incubated for 24 hrs by Western blot analysis", "assay_type": "functional, cell-based", "details": "dose 5-10 µM", "how_it_was_run": "as §3"}, "MGC-803 [15]": {"system": "MGC-803", "assay": "Induction of apoptosis in human MGC-803 cells assessed as viable cells at 10 uM incubated for 24 hrs by Annexin V-FITC/PI staining based flow cytometric analysis (reference value: 90.3 %)", "assay_type": "functional", "details": "read-out: Activity"}, "MGC-803 [16]": {"system": "MGC-803", "assay": "Induction of apoptosis in human MGC-803 cells assessed as decrease in Mcl-1 protein expression at 5 to 10 uM incubated for 24 hrs by Western blot analysis", "assay_type": "functional, cell-based", "details": "dose 5-10 µM", "how_it_was_run": "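After 24 h exposure of MGC-803 cells, Bcl-2, Mcl-1, Bax and cytochrome c release assessed by Western blot with band quantitation; mean ± SD from three independent experiments.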"}, "HGC-27": {"system": "HGC-27", "assay": "Antiproliferative activity against human HGC-27 cells assessed as inhibition of cell growth incubated for 72 hrs by MTT assay", "assay_type": "functional, cell-based", "details": "HGC-27, 72 h", "how_it_was_run": "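Antiproliferative screen in gastric cancer lines MGC-803, HGC-27 and BGC-823 by MTT assay; IC50 reported as mean ± SD.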"}, "MGC-803 [17]": {"system": "MGC-803", "assay": "Induction of apoptosis in human MGC-803 cells assessed as necrotic cells at 5 uM incubated for 24 hrs by Annexin V-FITC/PI staining based flow cytometric analysis (reference value: 2.0 %)", "assay_type": "functional"}, "MGC-803 [18]": {"system": "MGC-803", "assay": "Induction of apoptosis in human MGC-803 cells assessed as viable cells at 10 uM incubated for 48 hrs by Annexin V-FITC/PI staining based flow cytometric analysis (reference value: 96.7 %)", "assay_type": "functional", "details": "read-out: Activity"}, "[19]": {"assay": "Toxicity in SCID mouse xenografted with human MGC-803 cells assessed as effect on heart at 12.5 to 25 mg/kg, IG administered for 21 days by H&E staining based histopathological analysis", "assay_type": "organism-based", "details": "in vivo, po, 504 h, dose 12.5-25 mg/kg, time 21 day", "how_it_was_run": "as §2"}, "[20]": {"assay": "Toxicity in SCID mouse xenografted with human MGC-803 cells assessed as effect on lung at 12.5 to 25 mg/kg, IG administered for 21 days by H&E staining based histopathological analysis", "assay_type": "organism-based", "details": "in vivo, po, 504 h, dose 12.5-25 mg/kg, time 21 day", "how_it_was_run": "as §2"}, "MGC-803 [21]": {"system": "MGC-803", "assay": "Induction of apoptosis in human MGC-803 cells assessed as nuclear condensation at 5 to 10 uM incubated for 24 hrs by Hoechst 33342 staining based fluorescence microscopic analysis", "assay_type": "functional, cell-based", "details": "dose 5-10 µM", "how_it_was_run": "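MGC-803 cells treated at 0, 5, 7.5 and 10 μM; cell morphology and nuclear morphology (fragmentation, condensation) examined by staining and imaging; three independent experiments, mean ± SD.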"}, "[22]": {"assay": "Toxicity in SCID mouse xenografted with human MGC-803 cells assessed as effect on spleen at 12.5 to 25 mg/kg, IG administered for 21 days by H&E staining based histopathological analysis", "assay_type": "organism-based", "details": "in vivo, po, 504 h, dose 12.5-25 mg/kg, time 21 day", "how_it_was_run": "as §2"}, "MGC-803 [23]": {"system": "MGC-803", "assay": "Cell cycle arrest in human MGC-803 cells assessed as G0/G1 phase cells at 5 uM incubated for 24 hrs by RNase/PI staining based flow cytometric analysis (reference value: 54.99%)", "assay_type": "functional"}, "MGC-803 [24]": {"system": "MGC-803", "assay": "Induction of apoptosis in human MGC-803 cells assessed as necrotic cells at 10 uM incubated for 24 hrs by Annexin V-FITC/PI staining based flow cytometric analysis (reference value: 2.0 %)", "assay_type": "functional"}}, "note": "Activity calls are given as the source filed them. The rule behind the calls is not given here."}
{"molecule": "Cc1cc(N2CC[C@@H](C)[C@@H](N(C)c3ncnc4[nH]ccc34)C2)n2nc(SCc3ccc(C(F)(F)F)cc3)nc2n1", "values": [{"measurement": "Activity", "setting": "MGC-803 [1]", "value": "Active"}, {"measurement": "Activity", "setting": "MGC-803 [2]", "value": 56.74, "unit": "%"}, {"measurement": "inhibition at 3 µM", "setting": "MGC-803 [3]", "value": 73, "unit": "%"}, {"measurement": "Activity", "setting": "[4]", "value": "Non-Toxic"}, {"measurement": "Activity", "setting": "MGC-803 [5]", "value": 56.42, "unit": "%"}, {"measurement": "Activity", "setting": "MGC-803 [6]", "value": "Active"}, {"measurement": "inhibition at 2 µM", "setting": "MGC-803 [7]", "value": 54, "unit": "%"}, {"measurement": "Activity", "setting": "MGC-803 [8]", "value": "inactive"}, {"measurement": "Activity", "setting": "MGC-803 [9]", "value": "Active"}, {"measurement": "Activity", "setting": "MGC-803 [10]", "value": 77.2, "unit": "%"}, {"measurement": "Activity", "setting": "MGC-803 [11]", "value": 12.24, "unit": "%"}, {"measurement": "inhibition", "setting": "MGC-803 [12]", "value": "Dose-Dependent Effect"}, {"measurement": "Ratio", "setting": "MGC-803 [13]", "value": "<=8.73"}, {"measurement": "Activity", "setting": "MGC-803 [14]", "value": "Active"}, {"measurement": "viability at 10 µM", "setting": "MGC-803 [15]", "value": 57.1, "unit": "%"}, {"measurement": "Activity", "setting": "MGC-803 [16]", "value": "Active"}, {"measurement": "IC50", "setting": "HGC-27", "value": 9.54, "unit": "µM"}, {"measurement": "Activity", "setting": "MGC-803 [17]", "value": 4, "unit": "%"}, {"measurement": "viability at 10 µM", "setting": "MGC-803 [18]", "value": 17, "unit": "%"}, {"measurement": "Activity", "setting": "[19]", "value": "Non-Toxic"}, {"measurement": "Activity", "setting": "[20]", "value": "Non-Toxic"}, {"measurement": "Activity", "setting": "MGC-803 [21]", "value": "Active"}, {"measurement": "Activity", "setting": "[22]", "value": "Non-Toxic"}, {"measurement": "Activity", "setting": "MGC-803 [23]", "value": 56.93, "unit": "%"}, {"measurement": "Activity", "setting": "MGC-803 [24]", "value": 2.2, "unit": "%"}]}
